# In ChEMBL document CHEMBL1143693, “Cancer chemopreventive effects of cycloartane-type and related triterpenoids in in vitro and in vivo models” (J Nat Prod, 2007):
# Calls of active or inactive are those of the source. No cut-off for these calls is given here.
# Assays:
# Human gammaherpesvirus 4 [1] = assay: Inhibition of TPA-induced Epstein-Barr virus early antigen activation assessed as EBV-EA induction in Raji cells at 320 nM after 48 hrs relative to TPA; values are per cent of control; details: human gammaherpesvirus 4, Raji
# Mus musculus [2] = species on record: Mus musculus; assay: Inhibition of TPA-induced skin tumor promotion in ICR mouse assessed as incidence of skin papilloma at 85 nmol after 10 weeks; type: functional
# How it was run: (§1)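 Specific pathogen-free ICR mice, 15 per group, were initiated with DMBA and promoted with TPA, with or without 85 nmol compound. Papilloma incidence and mean papillomas per mouse were recorded up to 20 weeks of promotion. Groups were compared by Student's t-test.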
# [3] = Scavenging activity against NO generation in human Chang liver cells assessed as inhibition of NOR1-activation at 350 nM relative to NOR1; type: functional
# Human gammaherpesvirus 4 [4] = assay: Inhibition of TPA-induced Epstein-Barr virus early antigen activation assessed as EBV-EA induction in Raji cells at 0.32 nM after 48 hrs relative to TPA; values are per cent of control; details: human gammaherpesvirus 4, Raji
# Mus musculus [5] = species on record: Mus musculus; assay: Inhibition of TPA-induced skin tumor promotion in ICR mouse assessed as incidence of skin papilloma at 85 nmol after 20 weeks; type: functional; details: values are per cent of control
# How it was run: as §1
# Raji = assay: Cell viability of Raji cells at 320 nM; type: functional, Homo sapiens
# Human gammaherpesvirus 4 [6] = assay: Inhibition of TPA-induced Epstein-Barr virus early antigen activation assessed as EBV-EA induction in Raji cells at 3.2 nM after 48 hrs relative to TPA; values are per cent of control; details: human gammaherpesvirus 4, Raji
# Human gammaherpesvirus 4 [7] = assay: Inhibition of TPA-induced Epstein-Barr virus early antigen activation assessed as EBV-EA induction in Raji cells at 32 nM after 48 hrs relative to TPA; values are per cent of control; details: human gammaherpesvirus 4, Raji
# Mus musculus [8] = species on record: Mus musculus; assay: Inhibition of TPA-induced skin tumor promotion in ICR mouse assessed as reduction in number of skin papillomas at 85 nmol; type: functional, organism-based
# How it was run: as §1
# Human gammaherpesvirus 4 [9] = assay: Inhibition of TPA-induced Epstein-Barr virus early antigen activation in Raji cells after 48 hrs; type: functional, organism-based; details: human gammaherpesvirus 4, Raji
IC50 (Human gammaherpesvirus 4 [9]),Structure (SMILES),"level, % of control at 0.32 µM (Human gammaherpesvirus 4 [1])",Papilloma incidence % (Mus musculus [2]),Activity [3],"level, % of control at 0.00032 µM (Human gammaherpesvirus 4 [4])","response, % of control (Mus musculus [5])",Activity (Raji),"level, % of control at 0.0032 µM (Human gammaherpesvirus 4 [6])","level, % of control at 0.032 µM (Human gammaherpesvirus 4 [7])",Activity (Mus musculus [8])
6.7 nM,COCC(O)(CC[C@@H](C)[C@H]1CC[C@@]2(C)[C@@H]3CC[C@H]4C(C)(C)[C@@H](O)CC[C@@]45C[C@@]35CC[C@]12C)C(C)C (stereo not given in full),0%,27%,2.1,83.1%,87%,70%,65.4%,15.2%,Active
6.1 nM,CC(C)C(O)(CO)CC[C@@H](C)[C@H]1CC[C@@]2(C)[C@@H]3CC[C@H]4C(C)(C)[C@@H](O)CC[C@@]45C[C@@]35CC[C@]12C (stereo not given in full),0%,20%,2.2,81%,80%,70%,63.2%,13%,Active
